Test results reported in publication PMC5576345 (Chemical communications (Cambridge, England), 2017).
Where two headings read alike, the source gives them in different places.

Experiments:
[1] = biological target: rTbHK1 (recombinant T. brucei hexokinase 1); test: rTbHK1 enzyme inhibition assay; type: biochemical, Trypanosoma brucei; conditions: read-out: TbHK1 IC50; dose-response
Outline: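 Recombinant TbHK1 was expressed in and isolated from Escherichia coli or yeast. The purified enzyme was tested in triplicate for percent inhibition at 10 μM test compound. IC50 was taken as the concentration giving 50% inhibition of TbHK1 activity.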

BSF T. brucei [2] = test: Growth inhibition of BSF T. brucei cultures; type: cell-based, Trypanosoma brucei; conditions: for EC50: read-out: BSF EC50, dose-response in triplicate, 384-well format
Outline: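 Bloodstream-form T. brucei cultures were treated in triplicate with test compound at 10 μM, with DMSO vehicle as negative control and a reference inhibitor as positive control on each plate. Percent growth inhibition was calculated against DMSO-treated parasites on the same plate. Compounds giving >50% inhibition at 10 μM went to triplicate dose-response curves, and the EC50 was fitted as the concentration killing 50% of parasites.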

[3] = biological target: rTbHK1 (recombinant T. brucei hexokinase 1); conditions: read-out: rTbHK1 IC50; initial round of SAR study; cited from earlier work
BSF T. brucei [4] = conditions: cited from earlier work
mammalian hexokinase = conditions: cited from earlier work
human cell lines = conditions: cited from earlier work

With `CC(C)(C)c1ccc(C(=O)Nc2cc(Cl)c(Br)cc2C(=O)O)cc1` [Compound 2] the IC50 [1] was 980 ± 67 nM, the “%BSF Growth Inhibition (10 μM)” value (BSF T. brucei [2]; 10 μM, triplicate, vs DMSO controls) was 6.9 ± 3.0% and the EC50 (BSF T. brucei [2]) was greater than 10000 nM. The IC50 [3] was 980 ± 70 nM, the “Trypanocidal activity against whole-cell BSF parasites (result in words)” value (BSF T. brucei [4]) was “not an effective trypanocide” and the “Impact on a mammalian hexokinase” value (mammalian hexokinase) was “no impact”. The “Toxicity toward human cell lines” value (human cell lines) was “no appreciable toxicity”.

For `N=C(N)c1ccc(OCCCCCOc2ccc(C(=N)N)cc2)cc1` [pentamadine], the EC50 (BSF T. brucei [2]) was 3 ± 1 nM.
